Redox H2O2 prof: compounds producing H2O2 with reducing agent – biochemical, NIH compound library profiling, artefact control for MLSCN library redox annotation, primary screen. DTT-dependent redox cycling H2O2, phenol red/HRP absorbance; 100% = 100 µM peroxide control, 0% = buffer. activation, % at 10 µM. 200,000 tested, 0.03% active. AID 878;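 active means activation of at least 50% relative to the plate's high and low controls in the primary single-dose screen; inactive means activation below 50%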;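 further: compound incubated with DTT at 0.8 mM final as the reducing agent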
MDM2 E3 inh: inhibitors of human Mdm2 E3 ubiquitin ligase | cell-based MDM2 ubiquitination luciferase reporter, 2 h; 0 = plate control, 100 = twice control, blank-subtracted | signal enhancement, % at 5 µM | 210,000 tested, 0.11% active | AID 1230;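 active means signal enhancement of 30% or more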;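 further: luminescence tracks abundance of the self-degrading MDM2-luciferase fusion protein; higher signal means inhibition of MDM2 E3 ligase activity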
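Assay system: stable mammalian line carrying autodegrading MDM2–luciferase fusion reporter; amount: 2000 cells seeded into each well; buffer or medium: DMEM; benchmarks: plate control and blank wells; signal: luciferase luminescence; timing: 2 h compound exposure at 37 °C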
PKD1 kinase inh: blocks activity of human protein kinase D1; inhibition, % (test concentration not listed); AID 797; PKD1 kinase fluorescence polarization assay; 200,000 tested, 0.056% active; in the data active means inhibition above about 50%
Target sequence (Q15139 whole entry, looked up): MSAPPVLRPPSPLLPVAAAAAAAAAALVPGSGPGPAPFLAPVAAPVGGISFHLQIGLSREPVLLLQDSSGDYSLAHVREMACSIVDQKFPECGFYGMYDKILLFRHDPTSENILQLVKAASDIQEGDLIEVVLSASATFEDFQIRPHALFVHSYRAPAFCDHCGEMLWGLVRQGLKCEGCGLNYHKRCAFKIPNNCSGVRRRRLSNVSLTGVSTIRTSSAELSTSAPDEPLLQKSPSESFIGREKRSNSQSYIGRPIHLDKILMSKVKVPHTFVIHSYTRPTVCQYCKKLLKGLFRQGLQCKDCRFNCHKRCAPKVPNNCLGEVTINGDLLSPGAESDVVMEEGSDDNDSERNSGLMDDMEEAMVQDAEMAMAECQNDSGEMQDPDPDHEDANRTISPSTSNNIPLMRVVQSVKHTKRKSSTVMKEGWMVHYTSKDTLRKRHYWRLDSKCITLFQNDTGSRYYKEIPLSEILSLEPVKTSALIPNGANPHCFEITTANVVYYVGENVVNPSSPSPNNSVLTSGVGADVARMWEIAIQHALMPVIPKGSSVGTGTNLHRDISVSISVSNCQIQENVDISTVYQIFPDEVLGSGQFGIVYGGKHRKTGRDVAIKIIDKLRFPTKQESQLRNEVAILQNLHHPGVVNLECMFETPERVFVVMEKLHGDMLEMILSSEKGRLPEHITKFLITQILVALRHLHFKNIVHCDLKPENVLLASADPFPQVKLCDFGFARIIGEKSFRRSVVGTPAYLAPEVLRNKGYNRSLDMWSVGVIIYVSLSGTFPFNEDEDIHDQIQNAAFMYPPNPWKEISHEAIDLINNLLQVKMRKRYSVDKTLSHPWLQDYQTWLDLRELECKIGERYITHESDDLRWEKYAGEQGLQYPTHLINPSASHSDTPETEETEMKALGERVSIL
ROMK mod: modulates human ROMK potassium channel activity | P48048 | Tet-inducible ROMK, thallium flux fluorescence; actives lie on both sides | B-score at 10 µM | 130,000 tested, 2% active | AID 1918;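 active means signal ratio slope over the read window, or its plate-corrected B-score, at least 3 SD from the plate mean, either direction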;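 further: B-score of the F/F0 ratio slope over 7 to 12 s after thallium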
p97 inhibitor: blocks human p97 ATPase activity | P55072 | recombinant p97 ATPase, Kinase-Glo ATP luminescence, 3 h | inhibition, % at 8 µM | 220,000 tested, 0.42% active; in the data active means inhibition above about 15%;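 further: 0% = DMSO vehicle and 100% = wells lacking enzyme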
Cl transport mod: KCC2 (human) Cl- transport modulation | Q9H2X9 | KCC2 cells, thallium flux FluoZin-2 fluorescence | B-score of Tl+ flux slope (higher = more flux/activation; lower = inhibition) at 10 µM | 190,000 tested, 2.2% active | AID 1456;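 active means thallium flux slope and its plate-corrected score both differing from the plate sample mean at a set confidence after two filtering rounds, in either direction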;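 further: slope of fluorescence scaled to starting intensity during 10 to 20 s after thallium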
KCC2 sec1: KCC2 (human) modulation, secondary assay. shares compounds with Cl transport mod. HEK293-KCC2, thallium flux, FluoZin2 fluorescence; active compounds read high. normalised thallium flux (F/F0 slope) at 10 µM. 3,700 tested, 15% active. AID 1713;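 active means thallium flux slope above the same plate's solvent-only control mean plus 3 SD; inconclusive means the two replicate wells disagree; inactive means no significant difference from solvent-only control wells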
KCC2 bumet counter: bumetanide-insensitive thallium flux in KCC2 cells with ouabain, counter-screen; 3,700 tested, 49% active; AID 1714; normalized thallium flux at 10 µM; HEK293-KCC2 + bumetanide/ouabain, thallium flux FluoZin2; active compounds read high; shares compounds with Cl transport mod;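 active means thallium entry rate above the same plate's blocked-transporter control wells by more than 3 SD; inconclusive means the two repeat wells disagree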;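 further: raw slope of fluorescence over initial fluorescence between 10 and 20 s after thallium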
KCC2 sec2: confirmation of human KCC2 transport modulators | shares compounds with Cl transport mod | HEK293-KCC2, thallium flux FluoZin2 fluorescence; actives lie on both sides; F/F0 rise rate, 10–20 s post-thallium | normalized thallium flux at 10 µM | 3,700 tested, 23% active;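 active means thallium flux slope more than 3 SD above or below the plate's solvent-only control mean, mostly below; inconclusive means the two repeat wells disagreed; inactive means no significant shift from solvent-only controls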;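 further: raw slope with 0.1% DMSO as baseline and bumetanide as block control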
HEK counter1: counter-screen for KCC2 modulators: effect in parental HEK293 cells | 3,700 tested, 46% active | thallium flux rate (normalised fluorescence) at 10 µM | AID 1716 | shares compounds with Cl transport mod | thallium flux FluoZin2, ouabain; baseline-ratio fluorescence slope, 10–20 s after thallium;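 active means thallium flux rate significantly above the same plate's solvent-only control wells, beyond their mean plus 3 SD; inconclusive means the two replicate wells gave conflicting results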
KCC2 ouabain: KCC2 (human) modulation, ouabain retest; shares compounds with Cl transport mod; HEK293-KCC2, thallium flux FluoZin2 fluorescence; bidirectional: low = inhibitor, high = activator; raw Tl+ flux slope (below DMSO = inhibition, above = activation) at 10 µM; 3,700 tested, 48% active;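 active means thallium flux slope beyond 3 SD from same-plate DMSO control mean in most replicates, usually higher, sometimes lower; inconclusive means repeat tests gave conflicting results; inactive means no significant difference from controls in most replicates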;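 further: slope of initial-normalized fluorescence between seconds 10 and 20 after thallium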
HEK counter2: counter-screen for KCC2 modulators: effect in parental HEK293 cells. shares compounds with Cl transport mod. thallium flux FluoZin-2 fluorescence slope. thallium flux slope at 10 µM. 3,700 tested, 33% active. AID 1718;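 active means thallium flux slope above the same plate's solvent-control mean plus 3 SD in both duplicate wells; inconclusive means duplicate wells that disagreed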;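 further: run without ouabain in cells lacking the KCC2 cotransporter; slope of fluorescence scaled to its starting value between 10 and 20 s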
The depositor's hits bear a star; ? = inconclusive; nt = not tested or not shown. The list is not random: actives were taken first. Their share in the collection is about 3.4%.

SMILES	Redox H2O2 prof	MDM2 E3 inh	PKD1 kinase inh	ROMK mod	p97 inhibitor	Cl transport mod	KCC2 sec1	KCC2 bumet counter	KCC2 sec2	HEK counter1	KCC2 ouabain	HEK counter2
O=C(Cc1ccc(S(=O)(=O)N2CCCCC2)s1)Nc1ccc(F)c(F)c1	0.0	18.2	-4.0	-2.33	-1.7	-0.426	nt	nt	nt	nt	nt	nt
Cc1cccc(NC(=S)NNC(=O)COc2ccc(Cl)cc2Cl)c1	0.1	1.7	0.9	nt	-0.8	6.47*	0.01	0.16*	0.0349	0.0284*	0.0532*	0.013*
CCOc1ccccc1NC(=O)c1c(Br)cnn1C	-0.6	-8.0	-12.1	-0.322	-7.0	0.214	nt	nt	nt	nt	nt	nt
C=C(C)CNC(=S)N/N=C/c1c(F)cccc1F	-3.9	-5.8	-0.1	0.166	-2.9	15.8*	0.0204*	0.0479*	?	0.0229*	0.0303*	0.025*
N#Cc1nc(-c2ccc(OCc3ccccc3)cc2)oc1NCc1cccnc1	0.0	-0.3	0.7	-0.825	7.2	nt	nt	nt	nt	nt	nt	nt
Cc1ncoc1C(=O)N1CCCC(C(=O)c2ccc(-c3ccccc3)cc2)C1 (stereo not given)	-0.2	5.1	-2.6	-0.96	-2.4	-3.25*	?	0.00624	0.0302	0.00654	0.0205*	?
Cc1ccnc(NC(=O)COC(=O)C2COc3ccccc3O2)n1 (stereo not given)	-0.5	-6.6	-4.3	nt	3.7	nt	nt	nt	nt	nt	nt	nt
CCOc1ccccc1C1CC(=O)NC2=C1C(=O)CC(C)(C)C2 (stereo not given)	-0.1	-12.5	-0.1	nt	1.5	0.487	nt	nt	nt	nt	nt	nt
CCOc1cc(/C=C(\CC(=O)O)c2nc3ccccc3s2)ccc1OC	-0.9	-16.0	-5.7	0.00975	-8.9	1.41	nt	nt	nt	nt	nt	nt
O=C(NN1C(=O)/C(=C\c2cccnc2)SC1=S)C(c1ccccc1)c1ccccc1	0.6	-6.7	-3.6	nt	-2.0	-0.859	nt	nt	nt	nt	nt	nt
C=CCC(=O)N1CCCC(CNC(=O)c2ccc(-c3ccccc3)cc2)C1 (stereo not given)	-0.4	-24.2	-7.8	-0.0094	0.9	-5.52*	0.00807	0.00634	0.0306	0.0076	0.0144*	0.0111
CCOC(=O)N1CCN(C(=O)c2ccc3c(=O)n(Cc4ccccc4)c(=S)[nH]c3c2)CC1	-0.8	-6.2	4.1	-0.154	0.7	4.61*	0.00922	0.0258*	0.0294	0.012*	0.028*	0.0112*
NC(=O)CC(NC(=O)Cc1ccc(Br)cc1)c1ccc(NCCc2ccc(F)cc2)c([N+](=O)[O-])c1 (stereo not given)	nt	12.7	nt	nt	nt	-2.96*	0.0169	0.00387	?	?	0.0143	0.00963
O=C(Cn1cnc2c(nnn2-c2ccc(F)cc2)c1=O)N1CCCc2ccccc21	1.7	8.5	-12.7	0.274	3.5	-4.42*	0.00713	0.00479	0.0269	0.0075	0.0165	0.00985
Cc1cccc(CSC(Nc2ccc(F)cc2)=C(C#N)C#N)c1	0.1	3.5	-6.0	-0.166	0.0	-5.01*	0.0073	0.00636	0.0291	0.00565*	0.0588*	0.0103
Cc1ccc(-c2csc(NC(=O)CCNC(=O)c3ccc(Cl)cc3)n2)cc1	-1.1	nt	-2.6	0.263	-0.1	0.486	nt	nt	nt	nt	nt	nt
C/C(=N\Nc1ccc(C(=O)O)cc1)c1ccc(S(=O)(=O)NCc2ccco2)cc1	nt	-9.6	nt	nt	2.1	4.53*	0.00872	0.00684	0.032	0.00718	0.0209	0.0103*
Cc1ccc(C(=O)NC(=S)Nc2cccc3nsnc23)cc1	-4.0	3.1	-0.2	0.17	1.3	0.864	nt	nt	nt	nt	nt	nt
O=C(NCC1CCCO1)c1ccc(Cl)c(F)c1F (stereo not given)	0.3	nt	-0.9	nt	-1.9	nt	nt	nt	nt	nt	nt	nt
O=C(NNC1=Nc2ccccc2SC1)c1ccc(F)cc1	nt	-16.4	nt	nt	1.1	1.06	nt	nt	nt	nt	nt	nt
Cc1ccc(C(=O)NC(=S)Nc2c(C)ccc3nsnc23)cc1	-0.3	24.2	-11.5	-0.428	2.0	8.67*	0.0112	0.0575*	0.0373	0.0234*	0.0448*	0.0129*
CN(C)C(=S)SCC(=O)Nc1cccc(C(F)(F)F)c1	0.6	-12.6	-6.8	-0.563	3.2	-0.305	nt	nt	nt	nt	nt	nt
O=C(Nc1cccc(C(F)(F)F)c1)OCCN1CCN(Cc2ccccc2)CCC1=O	0.4	nt	-8.1	-1.68	4.8	-1.43	nt	nt	nt	nt	nt	nt
c1ccc(-c2cnc(CSc3nnc4ccccn34)o2)cc1	-2.2	-16.9	-5.8	nt	2.8	0.0521	nt	nt	nt	nt	nt	nt
CN(CCCNC(=O)CCCOc1cc(=O)n(C)c2ccccc12)Cc1ccccc1	-0.5	-14.5	9.1	-0.033	0.2	-0.00156	nt	nt	nt	nt	nt	nt
SMILES	Redox H2O2 prof	MDM2 E3 inh	PKD1 kinase inh	ROMK mod	p97 inhibitor	Cl transport mod	KCC2 sec1	KCC2 bumet counter	KCC2 sec2	HEK counter1	KCC2 ouabain	HEK counter2
COCCN(CCOC)c1ncc(Cl)c(C(=O)c2c(C)cc3ccccn23)n1	1.6	-11.3	-3.0	0.66	2.8	-1.16	nt	nt	nt	nt	nt	nt
COc1ccc(CNC(=O)C2CC(c3ccc(OC)cc3)=NO2)cc1 (stereo not given)	-0.2	11.0	-1.3	nt	-3.3	-0.239	nt	nt	nt	nt	nt	nt
C/C(=N\NC(=S)Nc1ccccc1C)c1cc2ccccc2o1	nt	nt	nt	nt	3.3	40.3*	0.00798	0.0473*	0.0475*	0.0431*	0.0518*	0.0346*
Cc1onc(-c2c(Cl)cccc2Cl)c1C(=O)NNc1ccccc1	nt	-10.5	nt	nt	8.7	-0.301	nt	nt	nt	nt	nt	nt
O=C(Nc1ccc(Cl)cc1)N(CCCN1CCOCC1)Cc1cccs1	-0.9	-13.2	-12.7	nt	4.1	1.03	nt	nt	nt	nt	nt	nt
CSc1ccccc1NC(=O)c1cc(C)on1	0.4	-0.5	-0.5	2.03	0.1	nt	nt	nt	nt	nt	nt	nt
COc1ccc(NC(=O)c2ccco2)cc1S(=O)(=O)N1CCOCC1	-0.4	-1.8	5.5	-0.14	6.0	2.04	nt	nt	nt	nt	nt	nt
O=C(O)c1ccc(C=C(c2nc3ccccc3s2)c2nc3ccccc3s2)cc1	-0.9	-4.2	-10.0	-0.0846	2.2	-5.25*	0.00766	0.00681	0.0311	0.00621	0.0173	0.00951

Bioassay records as filed in PubChem BioAssay.
